Reference: ChEMBL document CHEMBL1138232, “Optimization of naphthalimide-imidazoacridone with potent antitumor activity leading to clinical candidate (HKH40A, RTA 502)” (J Med Chem, 2007)

What was measured:
[1] = tested on: HT-29; assay: Growth inhibition of human HT29 cells after 5 days by MTT assay; format: functional; conditions: HT-29, 120 h; for CC50: read-out: LC50 (the source's name)
Method in brief: (§1)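 MTT assay after 5 day continuous exposure. GI50, TGI and LC50 calculated from the MTT data. Means ± SD of at least three independent experiments; coefficients of variation 10-20%. Compounds used as tri(methanesulfonate) salts.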

[2] = Growth inhibition of human Hep3B cells after 5 days by MTT assay; format: functional, Hep 3B2; conditions: 120 h; for CC50: read-out: LC50 (the source's name); method in brief: as §1
[3] = tested on: HCT-116; assay: Growth inhibition of human HCT116 cells after 5 days by MTT assay; format: functional; conditions: HCT-116, 120 h; method in brief: as §1
[4] = Antitumor activity against human 10.05 cells expressing mutated p53; format: functional, cell-based
Method in brief: (§2)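 Compounds tested as tri(methanesulfonate) salts, soluble in water and dilute buffers. Human tumour cells carrying wild-type or mutated p53 were exposed for 5 days, and viability was read by MTT assay. GI50, TGI and LC50 were calculated from the MTT data. Values are means ± SD of at least three independent experiments, with coefficients of variation of 10–20%.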

[5] = tested on: PC-3; assay: Antitumor activity against PC3 cells expressing mutated p53; format: functional, cell-based; conditions: Homo sapiens; method in brief: as §2
[6] = tested on: HCT-116; assay: Cell cycle arrest in HCT116 cells assessed as accumulation at G1 phase at 50 nM after 72 hrs; format: functional, Homo sapiens
Method in brief: (§3)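 HCT116 cells exposed to 50 nM drug for 72 h, then cell-cycle distribution analysed. Sub-G1, G1, S and G2/M fractions reported as percent of cells, with untreated control cells for comparison.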

[7] = tested on: HT-29; assay: Antitumor activity against HT29 cells expressing mutated p53; format: functional, cell-based; conditions: Homo sapiens; method in brief: as §2
[8] = tested on: HCT-116; assay: Cell cycle arrest in HCT116 cells assessed as accumulation at G2/M phase at 50 nM after 72 hrs; format: functional, Homo sapiens; method in brief: as §3
[9] = tested on: COLO 205; assay: Antitumor activity against human Colo205 cells expressing mutated p53; format: functional, cell-based; method in brief: as §2
[10] = tested on: RKO; assay: Antitumor activity against human RKO cells expressing wild type p53; format: functional; conditions: read-out: LC50 (the source's name); method in brief: as §2
[11] = tested on: HCT-116; assay: Cell cycle arrest in HCT116 cells assessed as accumulation at Sub G1 phase at 50 nM after 72 hrs; format: functional, Homo sapiens; method in brief: as §3
[12] = tested on: ASPC1; assay: Antitumor activity against p53 null human ASPC1 cells; format: functional, cell-based
[13] = tested on: HCT-116; assay: Antitumor activity against human HCT116 cells expressing wild type p53; format: functional; conditions: read-out: LC50 (the source's name); method in brief: as §2
[14] = tested on: HCT-116; assay: Cell cycle arrest in HCT116 cells assessed as accumulation at S phase at 50 nM after 72 hrs; format: functional, Homo sapiens; method in brief: as §3
[15] = tested on: MIA PaCa-2; assay: Inhibition of tumor growth in PaCa2 cells xenografted nu/nu mouse at 80 mg/kg; format: functional, Homo sapiens; conditions: read-out: TGI
Method in brief: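 PaCa-2 tumour fragments implanted on the flank of nu/nu mice, 10 per group. Intraperitoneal treatment, Q3Dx4, started 12 days post-inoculation at 80 mm3 tumour volume. Tumour growth inhibition measured.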

| Structure (SMILES) | GI50 [1] [nM] | CC50 [1] [nM] | GI50 [2] [nM] | CC50 [2] [nM] | GI50 [3] [nM] | LC50 [3] [nM] | further results |
| --- | --- | --- | --- | --- | --- | --- | --- |
| O=C1c2cccc3cccc(c23)C(=O)N1CCCN1CCN(CCCNc2ccc3ncn4c5ccccc5c(=O)c2c34)CC1 | 11 | 1000 | 22 | 1000 | 15 | 1000 |  |
| COc1ccc2c(c1)c(=O)c1c(NCCCN3CCN(CCCN4C(=O)c5cccc6cccc(c56)C4=O)CC3)ccc3ncn2c31 | 3 | 1000 | 3.5 | 330 | 3.5 | 70 |  |
| Nc1cc2c3c(cccc3c1)C(=O)N(CCCN1CCN(CCCNc3ccc4ncn5c6ccc(F)cc6c(=O)c3c45)CC1)C2=O | 8 | 750 |  |  | 2.2 | 80 |  |
| O=C1c2cccc3cc([N+](=O)[O-])cc(c23)C(=O)N1CCCN1CCN(CCCNc2ccc3ncn4c5ccccc5c(=O)c2c34)CC1 | 2 | 550 | 4 | 380 | 1 | 40 | IC50 [4]: 300 nM; IC50 [5]: > 1000 nM; Activity [6]: 37.9%; IC50 [7]: 550 nM; Activity [8]: 45%; IC50 [9]: 500 nM; CC50 [10]: 40 nM; Activity [11]: 15.5%; IC50 [12]: 350 nM; CC50 [13]: 40 nM; Activity [14]: 1.3% |
| O=C1c2cccc3cc([N+](=O)[O-])cc(c23)C(=O)N1CCCN1CCN(CCCNc2ccc3ncn4c5ccc(F)cc5c(=O)c2c34)CC1 | 2 | 600 | 4 | 400 | 1 | 40 |  |
| Cc1ccc2c(c1)c(=O)c1c(NCCCN3CCN(CCCN4C(=O)c5cccc6cc([N+](=O)[O-])cc(c56)C4=O)CC3)ccc3ncn2c31 |  |  |  |  | 3.5 | 30 |  |
| Cc1cccc2c1c(=O)c1c(NCCCN3CCN(CCCN4C(=O)c5cccc6cc([N+](=O)[O-])cc(c56)C4=O)CC3)ccc3ncn2c31 |  |  |  |  | 3 | 30 |  |
| O=C1c2cccc3c([N+](=O)[O-])ccc(c23)C(=O)N1CCCN1CCN(CCCNc2ccc3ncn4c5ccccc5c(=O)c2c34)CC1 | 15 | 1000 | 18 | 1000 | 5.5 | > 1000 |  |
| COc1ccc2c(c1)c(=O)c1c(NCCCN3CCN(CCCN4C(=O)c5cccc6c([N+](=O)[O-])ccc(c56)C4=O)CC3)ccc3ncn2c31 | 4 | 1000 | 5 | 800 | 3 | 350 |  |
| Nc1ccn([C@@H]2O[C@H](CO)[C@@H](O)C2(F)F)c(=O)n1 [GEMCITABINE] |  |  |  |  |  |  | inhibition in vivo at 80 mg/kg [15]: 85.3% |
